Data: ChEMBL document CHEMBL1240517, “Bisbibenzyl derivatives sensitize vincristine-resistant KB/VCR cells to chemotherapeutic agents by retarding P-gp activity” (Bioorg Med Chem, 2010)
Several values for one entry are separate records, joined by “and”; a condition that tells them apart may be missing. Equal values may be shown once. Activity calls are given as the source filed them. The calls are words filed in the database; no cut-off is given here.

Experiments:
[1] = tested on: KB/VCR; assay: Reversal of P-glycoprotein-mediated vincristine-resistance in human KB/VCR cells expressing Pgp assessed as ratio of adriamycin IC50 to adriamycin IC50 in presence of compound at 16 uM after 48 hrs by MTT assay; format: cell-based
In short: (§1)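 Cells were exposed for 48 h to VCR or ADR alone, or to VCR or ADR combined with a fixed concentration of modulator. Verapamil (16 µM) served as the reference agent. […] RF = IC50 of drug alone / IC50 with modulator. Means ± SD of three experiments.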

[2] = tested on: KB; assay: Potentiation of adriamycin-induced cytotoxicity against human KB cells at 16 uM after 48 hrs by MTT assay; format: functional; in short: as §1
[3] = tested on: KB; assay: Potentiation of vincristine-induced cytotoxicity against human KB cells at 16 uM after 48 hrs by MTT assay; format: functional; in short: as §1
[4] = tested on: KB/VCR; assay: Reversal of P-glycoprotein-mediated vincristine-resistance in human KB/VCR cells expressing Pgp assessed as ratio of vincristine IC50 to vincristine IC50 in presence of compound at 16 uM after 48 hrs by MTT assay; format: cell-based; in short: as §1
[5] = tested on: KB/VCR (human); settings: 4 to 16 uM
[6] = Cytotoxicity against human KB/VCR cells expressing Pgp after 48 hrs by MTT assay; format: functional, cell-based
In short: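 KB/VCR cells were kept in 200 ng/mL VCR and moved to drug-free medium for at least one week before use. Cells were exposed to graded compound concentrations for 48 h, with DMSO-treated cells as controls. Viability was read by MTT. IC50 values are means of three experiments.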

[7] = tested on: KB/VCR; assay: Reversal of P-glycoprotein-mediated vincristine-resistance in human KB/VCR cells expressing Pgp assessed as ratio of vincristine IC50 to vincristine IC50 in presence of compound at 8 uM after 48 hrs by MTT assay; format: cell-based
In short: (§2)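 Cells were exposed for 48 h to VCR or ADR alone, or to VCR or ADR combined with a fixed concentration of modulator. RF = IC50 of drug alone / IC50 with modulator. Means ± SD of three experiments.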

[8] = tested on: KB/VCR; assay: Reversal of P-glycoprotein-mediated vincristine-resistance in human KB/VCR cells expressing Pgp assessed as ratio of vincristine IC50 to vincristine IC50 in presence of compound at 4 uM after 48 hrs by MTT assay; format: cell-based; in short: as §2
[9] = tested on: KB; assay: Cytotoxicity against human KB cells after 48 hrs by MTT assay; format: functional, cell-based
[10] = tested on: KB/VCR; assay: Inhibition of P-gp-mediated rhodamine-123 efflux in human KB/VCR cells at 6 uM after 2 hrs by flow cytometry; format: cell-based
In short: (§3)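 For efflux, cells were loaded with 5 µM Rh123 together with modulator or verapamil for 60 min at 37 °C. Cells were washed three times in Rh123-free medium and collected at 15, 30, 45, 60, 90 and 120 min after wash-out. They were resuspended in ice-cold PBS, and remaining Rh123 fluorescence was measured by flow cytometry.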

[11] = tested on: KB; assay: Potentiation of adriamycin-induced cytotoxicity against human KB cells at 8 uM after 48 hrs by MTT assay; format: functional; in short: as §1
[12] = tested on: KB; assay: Potentiation of vincristine-induced cytotoxicity against human KB cells at 8 uM after 48 hrs by MTT assay; format: functional; in short: as §1
[13] = tested on: KB/VCR; assay: Reversal of P-glycoprotein-mediated vincristine-resistance in human KB/VCR cells expressing Pgp assessed as ratio of adriamycin IC50 to adriamycin IC50 in presence of compound at 4 uM after 48 hrs by MTT assay; format: cell-based; in short: as §1
[14] = tested on: KB/VCR; assay: Reversal of P-gp-mediated multidrug-resistance in human KB/VCR cells assessed as increase in intracellular rhodamine-123 accumulation after 1 hr by flow cytometry relative to control; format: cell-based
In short: (§4)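 Cells were pretreated with modulator at 4, 8 or 16 µM, or DMSO, for 1 h. Rh123 (5 µM) was then added for a further 1 h at 37 °C in the dark. Cells were washed and resuspended in ice-cold PBS. Rh123 fluorescence was read by flow cytometry using 488 nm excitation and a 530 nm band-pass filter. Means ± SD of three independent experiments, compared with DMSO-treated cells.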

[15] = tested on: KB/VCR; assay: Induction of apoptosis in human KB/VCR cells expressing Pgp assessed as down-regulation of Bcl-2 expression at 16 uM after 48 hrs by Western blotting; format: functional, cell-based
In short: (§5)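 KB/VCR cells were treated for 48 h with modulator (16 µM), VCR (0.2 µM), or both. Cells were lysed in RIPA buffer containing protease and phosphatase inhibitors. Protein was separated by SDS–PAGE and transferred to PVDF. Membranes were blocked in 5% milk/TBST and probed overnight with anti-Bcl-2 or anti-Bax, then an HRP secondary. GAPDH served as loading control, with ECL detection.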

[16] = tested on: KB; assay: Potentiation of vincristine-induced cytotoxicity against human KB cells at 4 uM after 48 hrs by MTT assay; format: functional; in short: as §1
[17] = tested on: KB; assay: Potentiation of adriamycin-induced cytotoxicity against human KB cells at 4 uM after 48 hrs by MTT assay; format: functional; in short: as §1
[18] = tested on: KB/VCR; assay: Reversal of P-glycoprotein-mediated vincristine-resistance in human KB/VCR cells expressing Pgp assessed as ratio of adriamycin IC50 to adriamycin IC50 in presence of compound at 8 uM after 48 hrs by MTT assay; format: cell-based; in short: as §1
[19] = tested on: KB/VCR; assay: Induction of apoptosis in human KB/VCR cells expressing Pgp assessed as up-regulation of Bax expression at 16 uM after 48 hrs by Western blotting; format: functional, cell-based; in short: as §5
[20] = tested on: KB/VCR; assay: Induction of apoptosis in human KB/VCR cells expressing Pgp assessed as morphological changes using DAPI staining at 16 uM after 48 hrs by fluorescence microscopic analysis; format: functional, cell-based
In short: (§6)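 KB/VCR cells were treated for 48 h with modulator (16 µM), VCR (0.2 µM), or both. Cells were fixed in 4% paraformaldehyde for 10 min, permeabilized with 0.1% Triton X-100, and stained with DAPI (1:2000) for 10 min. Condensed or fragmented nuclei were scored by fluorescence microscopy.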

[21] = tested on: KB; assay: Induction of rhodamine-123 accumulation in human KB cells at […] after 1 hr by flow cytometry; format: functional, cell-based; in short: as §4
[22] = tested on: KB/VCR; assay: Inhibition of P-gp-mediated rhodamine-123 efflux in human KB/VCR cells at 6 uM after 1 hr by flow cytometry; format: cell-based; in short: as §3
[23] = tested on: KB/VCR; assay: Reversal of P-glycoprotein-mediated vincristine-resistance in human KB/VCR cells expressing Pgp assessed as ratio of vincristine IC50 to vincristine IC50 in presence of compound at 4 uM after 48 hrs by MTT assay
[24] = tested on: KB/VCR; assay: Reversal of P-gp-mediated multidrug-resistance in human KB/VCR cells assessed as increase in intracellular adriamycin accumulation at 8 uM after 1 hr by flow cytometry relative to control; format: cell-based
In short: (§7)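 Cells were incubated with ADR at 3 µg/mL, alone or with modulator at 4, 8 or 16 µM, for 1 h at 37 °C. The reaction was stopped in an ice-water bath, and cells were washed twice with ice-cold PBS. Intracellular ADR fluorescence was measured by flow cytometry as mean intensity and expressed relative to DMSO-treated control cells.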

[25] = tested on: KB; assay: Induction of adriamycin accumulation in human KB cells at […] after 1 hr by flow cytometry; format: functional, cell-based; in short: as §7
[26] = tested on: KB/VCR; assay: Reversal of P-gp-mediated multidrug-resistance in human KB/VCR cells assessed as increase in intracellular adriamycin accumulation at 16 uM after 1 hr by flow cytometry relative to control; format: cell-based; in short: as §7
[27] = tested on: KB/VCR; assay: Reversal of P-gp-mediated multidrug-resistance in human KB/VCR cells assessed as increase in intracellular adriamycin accumulation at 4 uM after 1 hr by flow cytometry relative to control; format: cell-based; in short: as §7
[28] = tested on: KB/VCR; assay: Induction of apoptosis in human KB/VCR cells expressing Pgp assessed as morphological changes using DAPI staining at 0.2 uM after 48 hrs by fluorescence microscopic analysis; format: functional, cell-based; in short: as §6
[29] = tested on: KB/VCR; assay: Induction of apoptosis in human KB/VCR cells expressing Pgp assessed as up-regulation of Bax expression at 0.2 uM after 48 hrs by Western blotting; format: functional, cell-based; in short: as §5
[30] = tested on: KB/VCR; assay: Induction of apoptosis in human KB/VCR cells expressing Pgp assessed as down-regulation of Bcl-2 expression at 0.2 uM after 48 hrs by Western blotting; format: functional, cell-based; in short: as §5

| Compound | fold change (FC) [1] | fold change (FC) [2] | fold change (FC) [3] | fold change (FC) [4] | IC50 ([6]; Homo sapiens, KB/VCR, 48 h) | fold change (FC) [7] | fold change (FC) [8] | IC50 [9] | further results |
| --- | --- | --- | --- | --- | --- | --- | --- | --- | --- |
| COc1ccc(CCN(C)CCCC(C#N)(c2ccc(OC)c(OC)c2)C(C)C)cc1OC (stereo unspecified) | 5.32 | 1.06 | 1.29 | 8.85 |  |  |  |  | inhibition [5]: inactive |
| Oc1ccc2cc1Oc1ccc(cc1)/C=C/c1cccc(O)c1Oc1cccc(c1)CC2 [DEHYDROMARCHANTIN C] |  |  |  | 5.95 | 86.9 µM | 3.51 | 2.16 | 84 µM |  |
| COc1ccc2cc1Oc1ccc(cc1)CCc1cccc(OC)c1Oc1cccc(c1)CC2 [DIMETHYL ETHER MARCHANTIAN C] | 6.06 | 0.91 | 1.54 | 7.53 | 95.4 µM | 2.57 and 6.76 | 4.78 | 94.9 µM | inhibition [10]: inactive; fold change (FC) [11]: 1.15; fold change (FC) [12]: 1.33; fold change (FC) [13]: 3.96; Activity [14]: Dose-dependent effect; Activity [15]: inactive; fold change (FC) [16]: 1.17; fold change (FC) [17]: 1.02; fold change (FC) [18]: 4.2; Activity [19]: inactive; Activity [20]: inactive; Activity [21]: inactive; inhibition [22]: Active |
| COc1ccc2cc1Oc1ccc(cc1)/C=C/c1cccc(OC)c1Oc1cccc(c1)CC2 [DIMETHYLETHER DEHYDROMARCHANTIN C] |  |  |  | 3.1 |  |  |  | 93.5 µM | fold change (FC) [23]: 2.47 |
| COc1cccc2c1C(=O)c1c(O)c3c(c(O)c1C2=O)C[C@@](O)(C(=O)CO)C[C@@H]3O[C@H]1C[C@H](N)[C@H](O)[C@H](C)O1.Cl [DOXORUBICIN HYDROCHLORIDE] |  |  |  |  | 49.7 µg/mL |  |  | 1.66 µg/mL | fold change (FC) [24]: 2.8; Activity [25]: inactive; fold change (FC) [26]: 5.7; fold change (FC) [27]: 2.1 |
| CC[C@]1(O)C[C@H]2CN(CCc3c([nH]c4ccccc34)[C@@](C(=O)OC)(c3cc4c(cc3OC)N(C=O)[C@H]3[C@@](O)(C(=O)OC)[C@H](OC(C)=O)[C@]5(CC)C=CCN6CC[C@]43[C@@H]65)C2)C1 [VINCRISTINE] |  |  |  |  | 1.48 µM |  |  | 0.00607 µM | IC50 ([6]; kb/vcr): 1.49 µM; Activity [28]: inactive; Activity [29]: inactive; Activity [30]: inactive |
